Data on one molecule can be found in ChEMBL document CHEMBL3271971, “Antineoplastic and biochemical properties of arylsulfonylhydrazones of 2-formylpyridine N-oxide” (J Med Chem, 1976).

Data set [1] relates to Mus musculus. The data set is described as follows: Effect on protein synthesis in tumor of CD-1 mouse allografted with mouse S180A cells assessed as [14C]-leucine incorporation at 80 mg/kg, ip pretreated for 1 hr followed by radiotracer-addition measured after 1 hr relative to control. It is filed as functional. The conditions noted are these: route intraperitoneal. Summed up:
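Sarcoma 180 ascites cells implanted 6 days earlier. Mice received a single ip dose of 10–80 mg/kg, then 1 h later an ip tracer: 200 μg thymidine-3H, 200 μg uridine-3H or 125 μg DL-leucine-14C. Tracer was incorporated for 1 h. Specific activity of tumor-cell DNA, RNA or protein is expressed as % of untreated controls. Values are means of 4-16 mice, each analyzed separately.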

Data set [2] deals with Mus musculus. The data set is described as follows: Effect on DNA synthesis in tumor of CD-1 mouse allografted with mouse S180A cells assessed as [3H]-thymidine incorporation at 80 mg/kg, ip pretreated for 3 hrs followed by radiotracer-addition measured after 1 hr relative to control. The class given is functional. Conditions: route intraperitoneal. The procedure, abridged:
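Mice bearing 6-day Sarcoma 180 ascites implants received a single ip dose of 80 mg/kg. At the stated pretreatment time they were given ip tracer: 200 μg thymidine-3H, 200 μg uridine-3H or 125 μg DL-leucine-14C. After 1 h of incorporation, specific radioactivity of DNA, RNA or protein was read as % of control incorporation.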

Data set [3] can be described thus: Antineoplastic activity against 1-formylisoquinoline thiosemicarbazone-resistant mouse S180A cells allografted in CD-1 mouse assessed as average survival at 60 mg/kg administered qd for 6 days (reference value: 14.4 +/- 0.9 days). The class given is functional. Summed up:
(§1)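 Ascitic tumours were transplanted from an appropriate donor mouse carrying a 7-day tumour growth. Drug was given at 10–60 mg/kg/day for six consecutive days. Sensitivity was judged by prolongation of survival time relative to untreated tumour-bearing controls. Mice were weighed throughout, and percentage weight change from onset to end of therapy indicated toxicity.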

The subject of data set [4] is Mus musculus. The data set is described as follows: Toxicity in BDF1 mouse allografted with mouse L1210 cells assessed as change in body weight at 20 mg/kg administered qd for 6 days (reference value: 13.6%). It is filed as organism-based. More on the design: dose 20 mg/kg. The conditions noted are these: in vivo, 144 h. The procedure, abridged:
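Ascitic tumors were transplanted from a donor mouse bearing a 7-day tumor. Daily doses were given for six consecutive days. Percentage body-weight change from onset to termination of therapy served as the index of drug toxicity.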

A further data set relates to L1210. The data set is described as follows: Antineoplastic activity against mouse L1210 cells allografted in BDF1 mouse assessed as average survival at 60 mg/kg administered qd for 6 days (reference value: 8.2 +/- 0.4 days). The class given is functional. Summed up: as §1
For another data set, the system named is Ehrlich. The data set is described as follows: Antineoplastic activity against mouse EAC cells allografted in CD-1 mouse assessed as mouse survival at 20 mg/kg administered qd for 6 days measured for 50 days relative to control. The class given is functional. The procedure, abridged: as §1
The nature of data set [5]: Antineoplastic activity against mouse Hepa129 cells allografted in C3H mouse assessed as average survival at 40 mg/kg administered qd for 6 days (reference value: 18 +/- 0.6 days). The class given is functional. The procedure, abridged: as §1

Take `Cc1ccc(S(=O)(=O)N/N=C/c2cccc[n+]2[O-])cc1`: the results for the Activity in the data set on Mus musculus [1], in the data set on Mus musculus [2] and in the data set with Mus musculus [4] were 73%, 53% and 10.6%, respectively. In addition, the Survival worked out at 24.4 days in data set [3], 11.8 days in the data set with L1210 and 24.8 days in data set [5]. Also, in the data set on Ehrlich, the survival at 20 mg/kg turned out to be 10%.
